Read-outs that look alike come from different tables or passages of the source.
Legend:
purified kinases = conditions: cited from earlier work; for inhibition of certain kinases: high concentrations, cell-free conditions
PARP = conditions: cited from earlier work
[1] = test system: MPN erythroid and myeloid progenitors; assay: Colony forming assay, mononuclear cells from MPN patients; type: cell-based, human; conditions: for IC50: Homo sapiens
How it was run: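 Peripheral-blood mononuclear cells from patients, Ficoll-Hypaque purified, washed into RPMI 1640 and mixed with methylcellulose medium containing PARP inhibitor (0, 0.5, 1, 2.5, 5, 10, 20 μM or 0, 0.25, 0.5, 1, 2, 5 μM; DMSO 0.1%). 1–5 × 10^5 cells per plate, 2–4 replicate plates, 37 °C, 5% CO2. Colonies (>40 cells) scored at 10–14 days (some CMMoL at 5–7 days). IC50 is 50% of diluent-control colonies, from linear regression after exponential transformation.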

| Compound | off-target kinase inhibitory activity (purified kinases) | more potent in vitro (olaparib relative to veliparib) (PARP) | inhibition of certain kinases (purified kinases) | IC50 ([1]; read-out: IC50 values averaging, CML samples) | IC50 ([1]; read-out: IC50 values averaging, CMMoL samples) | IC50 ([1]; read-out: mean IC50, JAK2V617F mutated samples) | IC50 ([1]; read-out: veliparib IC50s, 5 of 16 individual JAK2 mutated samples) | IC50 lower in MPN samples than in normal controls ([1]; average, MPN samples vs normal controls, P<0.0001) | IC50 lower in MPN samples with impaired RAD51 foci formation compared to those without ([1]; on average, p = 0.028) |
| --- | --- | --- | --- | --- | --- | --- | --- | --- | --- |
| O=C(c1cc(Cc2n[nH]c(=O)c3ccccc23)ccc1F)N1CCN(C(=O)C2CC2)CC1 [Olaparib] | lacks this off-target kinase inhibitory activity | roughly 10 fold |  |  |  |  |  |  |  |
| CN(C)CC(=O)Nc1ccc2[nH]c(=O)c3ccccc3c2c1 [PJ-34] |  |  | might also inhibit certain kinases |  |  |  |  |  |  |
| C[C@]1(c2nc3c(C(N)=O)cccc3[nH]2)CCCN1 [Veliparib] |  |  | might also inhibit certain kinases | 3 µM | 3 µM | 5.7 µM | < 2 µM | 4 fold | 3 fold |

— article PMC5041297 (Clinical cancer research : an official journal of the …, 2016)
